Reference: ChEMBL document CHEMBL1142206, “Cysteine protease inhibitors block Toxoplasma gondii microneme secretion and cell invasion” (Antimicrob Agents Chemother, 2007)
Active and inactive are the calls of the source. The calls are words filed in the database; no cut-off is given here.

Tests used:
Toxoplasma gondii [1] = test: Inhibition of Toxoplasma gondii 2F1 invasion in HFF cells assessed as beta-galactosidase activity at 10 uM; format: functional, organism-based
Method in brief: (§1)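 2F1 tachyzoites in invasion medium (DMEM, 1% FBS, 10 mM HEPES) at 4 × 10^6/ml, preincubated 15 min at room temperature with inhibitor (10 or 50 μM) or DMSO, then loaded onto HFF monolayers for 30 min at 37°C, 5% CO2. Washed six times with cold PBS containing Ca/Mg, lysed, and β-gal measured with CPRG (45 min, 37°C) at A550. Two independent experiments in duplicate.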

Toxoplasma gondii [2] = test: Reduction of AMA1 secretion in Toxoplasma gondii 2F1 at 50 uM; format: functional, organism-based
Method in brief: (§2)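 2F1 parasites in DGH medium (DMEM, 2 mM glutamine, 10 mM HEPES), ~3–6 × 10^7 per reaction, pretreated 15 min at room temperature with 50 μM inhibitor or DMSO. Induced secretion used 2 min at 37°C with 1% ethanol; basal secretion used 20 min at 37°C without ethanol. Supernatant (ESA) immunoblotted for MIC2, AMA1, MIC5, MIC10 and GRA1; chemiluminescence quantified by CCD.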

Toxoplasma gondii [3] = test: Inhibition of Toxoplasma gondii 2F1 invasion in HFF cells by red/green invasion assay; format: functional, organism-based; conditions: 2F1, HFF
Method in brief: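 Red/green assay: 2F1 parasites (5 × 10^7/ml in invasion medium) preincubated 15 min at room temperature with inhibitor (0.1 to 100 μM) or DMSO, then put on HFF for 15 min at 37°C. After fixation, attached parasites were stained with rabbit anti-SAG1 before permeabilization and invaded ones with MAb 9E11 after 0.1% Triton; DAPI marked nuclei. Associated parasites per host nucleus normalized to solvent control; three experiments, eight fields/well.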

Toxoplasma gondii [4] = test: Reduction of MIC10 secretion in Toxoplasma gondii 2F1 at 50 uM; format: functional, organism-based; method in brief: as §2
Toxoplasma gondii [5] = test: Reduction of MIC5 secretion in Toxoplasma gondii 2F1 at 50 uM; format: functional, organism-based; method in brief: as §2
Toxoplasma gondii [6] = test: Inhibition of Toxoplasma gondii 2F1 invasion in HFF cells assessed as beta-galactosidase activity at 50 uM relative to control; format: functional; conditions: 2F1, HFF; method in brief: as §1
Toxoplasma gondii [7] = test: Inhibition of microneme protein secretion in Toxoplasma gondii 2F1
Toxoplasma gondii [8] = test: Effect on gliding motility in Toxoplasma gondii RH at 50 uM; format: functional, organism-based
Method in brief: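 RH tachyzoites in HHE medium (HBSS, 10 mM HEPES, 1 mM EGTA), pretreated 15 min at room temperature with 50 μM inhibitor or DMSO, then allowed to glide 15 min at 37°C on slides coated with 50% FBS or poly-L-lysine. Fixed, and SAG1-containing trails stained with MAb 9E11 and visualized by epifluorescence at ×600.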

Cc1cccc(C)c1C(=O)OCC(=O)CN was tested, and the Activity (Toxoplasma gondii [1]) was “inactive”.

With Cc1cccc(C)c1C(=O)OCC(=O)[C@@H](N)CCCNC(=N)N the Activity (Toxoplasma gondii [1]) was “inactive”.

In the case of Cc1cccc(C)c1C(=O)OCC(=O)[C@@H](N)CC(C)C, the Activity (Toxoplasma gondii [1]) is reported as “inactive”.

CC(C)C[C@H](/C=C/S(=O)(=O)c1ccccc1)NC(=O)[C@@H](CC(C)C)NC(=O)[C@@H](CC(C)C)NC(=O)Cc1cc(I)c(O)c([N+](=O)[O-])c1 was tested, and the Activity (Toxoplasma gondii [1]) was “inactive”.

CN1CCN(C(=O)N[C@@H](Cc2ccccc2)C(=O)N[C@H](/C=C/S(=O)(=O)c2ccccc2)CCc2ccccc2)CC1 was tested, and the Activity (Toxoplasma gondii [1]) was “inactive”.

In the case of CC(=O)N1CCC[C@H]1C(=O)N[C@@H](CCCNC(=N)N)C(=O)N[C@@H](CCCCN)C(=O)N[C@H](/C=C/S(=O)(=O)c1ccccc1)CC(N)=O, the Activity (Toxoplasma gondii [1]) is reported as “inactive”.

With CC(C)C[C@@H](NC(=O)N1CCOCC1)C(=O)N[C@@H](/C=C/S(=O)(=O)c1ccccc1)CCc1ccccc1 the Activity (Toxoplasma gondii [2]) was “Active”, the IC50 (Toxoplasma gondii [3]) was 10 µM and the Activity (Toxoplasma gondii [4]) was “Active”. For the same compound, the Activity (Toxoplasma gondii [5]) was “Active”, the inhibition at 50 µM (Toxoplasma gondii [6]) was 70% and the IC50 (Toxoplasma gondii [7]) was 25 µM. For the same compound, the Activity (Toxoplasma gondii [8]) was “Active”.

For CC(=O)N1CCC[C@H]1C(=O)N[C@@H](CCCCN)C(=O)N[C@@H](CCCCN)C(=O)N[C@H](/C=C/S(=O)(=O)c1ccccc1)CC(N)=O, the Activity (Toxoplasma gondii [1]) was “inactive”.

CC(C)C[C@H](/C=C/S(=O)(=O)c1ccccc1)NC(=O)[C@@H](CC(C)C)NC(=O)[C@@H](CC(C)C)NC(=O)OCc1ccccc1 was tested, and the Activity (Toxoplasma gondii [2]) was “Active”, the IC50 (Toxoplasma gondii [3]) was 12.5 µM and the Activity (Toxoplasma gondii [4]) was “Active”. For the same compound, the Activity (Toxoplasma gondii [5]) was “Active”, the inhibition at 50 µM (Toxoplasma gondii [6]) was 50% and the IC50 (Toxoplasma gondii [7]) was 50 µM. The Activity (Toxoplasma gondii [8]) was “Active” and the Activity (Toxoplasma gondii [1]) was “inactive”.

For Cc1cccc(C)c1C(=O)OCC(=O)[C@@H](N)CC(N)=O, the Activity (Toxoplasma gondii [1]) was “inactive”.

For CC(=O)N[C@@H](Cc1ccc(O)cc1)C(=O)N[C@@H](CCCCN)C(=O)N[C@@H](CCCNC(=N)N)C(=O)N[C@H](/C=C/S(=O)(=O)c1ccccc1)CC(N)=O, the Activity (Toxoplasma gondii [1]) was “inactive”.

CCC(C)[C@H](NC(=O)C1OC1C(=O)NCC(C)C)C(=O)N1CCC[C@@H]1C(=O)O (stereo partly drawn) was tested, and the Activity (Toxoplasma gondii [1]) was “inactive”.

O=c1oc(Cl)c(Cl)c2ccccc12 was tested, and the IC50 (Toxoplasma gondii [3]) was 12.5 µM and the Activity (Toxoplasma gondii [1]) was “inactive”.

In the case of CC(=O)N1CCC[C@H]1C(=O)N[C@@H](CCCCN)C(=O)N[C@@H](CCCNC(=N)N)C(=O)N[C@H](/C=C/S(=O)(=O)c1ccccc1)CC(N)=O, the Activity (Toxoplasma gondii [1]) is reported as “inactive”.

For CC(=O)N[C@@H](Cc1ccc(O)cc1)C(=O)N[C@@H](CCCCN)C(=O)N[C@@H](CCCCN)C(=O)N[C@H](/C=C/S(=O)(=O)c1ccccc1)CC(N)=O, the Activity (Toxoplasma gondii [1]) was “inactive”.

With CC(=O)N[C@@H](Cc1ccc(O)cc1)C(=O)N[C@@H](CCCCN)C(=O)N[C@@H](CC(C)C)C(=O)N[C@H](/C=C/S(=O)(=O)c1ccccc1)CC(N)=O the Activity (Toxoplasma gondii [1]) was “inactive”.

For CCOC(=O)C1OC1C(=O)N[C@@H](CC(C)C)C(=O)NCCc1ccc(O)cc1 (stereo partly drawn), the Activity (Toxoplasma gondii [1]) was “inactive”.

With CC(=O)N[C@@H](Cc1ccc(O)cc1)C(=O)N[C@@H](CCCNC(=N)N)C(=O)N[C@@H](CC(C)C)C(=O)N[C@H](/C=C/S(=O)(=O)c1ccccc1)CC(N)=O the Activity (Toxoplasma gondii [1]) was “inactive”.

With CC(=O)N1CCC[C@H]1C(=O)N[C@@H](CCCCN)C(=O)N[C@@H](CC(C)C)C(=O)N[C@H](/C=C/S(=O)(=O)c1ccccc1)CC(N)=O the Activity (Toxoplasma gondii [1]) was “inactive”.

With CCOC(=O)[C@H]1O[C@@H]1C(=O)N[C@@H](CC(C)C)C(=O)NCCC(C)C the Activity (Toxoplasma gondii [1]) was “inactive”.

CC(C)C[C@@H](/C=C/S(C)(=O)=O)NC(=O)[C@H](CC(C)C)NC(=O)[C@H](CC(C)C)NC(=O)[C@@H](N)Cc1ccc(O)cc1 was tested, and the Activity (Toxoplasma gondii [1]) was “inactive”.

With CC(=O)N1CCC[C@H]1C(=O)N[C@@H](CCCNC(=N)N)C(=O)N[C@@H](CC(C)C)C(=O)N[C@H](/C=C/S(=O)(=O)c1ccccc1)CC(N)=O the Activity (Toxoplasma gondii [1]) was “inactive”.

CC(C)C[C@H](NC(=O)[C@H]1O[C@@H]1C(=O)O)C(=O)NCCCCN=C(N)N was tested, and the Activity (Toxoplasma gondii [1]) was “inactive”.

In the case of CC(=O)N[C@@H](Cc1ccc(O)cc1)C(=O)N[C@@H](CCCNC(=N)N)C(=O)N[C@@H](CCCCN)C(=O)N[C@H](/C=C/S(=O)(=O)c1ccccc1)CC(N)=O, the Activity (Toxoplasma gondii [1]) is reported as “inactive”.
